Reference: ChEMBL document CHEMBL1158468, “Synthesis, structure-activity relationships, and in vivo evaluation of N3-phenylpyrazinones as novel corticotropin-releasing factor-1 (CRF1) receptor antagonists” (J Med Chem, 2009)

Target: T1, Corticotropin-releasing factor receptor 1 (Rattus norvegicus, UniProt P35353)
T1 sequence (P35353 whole entry): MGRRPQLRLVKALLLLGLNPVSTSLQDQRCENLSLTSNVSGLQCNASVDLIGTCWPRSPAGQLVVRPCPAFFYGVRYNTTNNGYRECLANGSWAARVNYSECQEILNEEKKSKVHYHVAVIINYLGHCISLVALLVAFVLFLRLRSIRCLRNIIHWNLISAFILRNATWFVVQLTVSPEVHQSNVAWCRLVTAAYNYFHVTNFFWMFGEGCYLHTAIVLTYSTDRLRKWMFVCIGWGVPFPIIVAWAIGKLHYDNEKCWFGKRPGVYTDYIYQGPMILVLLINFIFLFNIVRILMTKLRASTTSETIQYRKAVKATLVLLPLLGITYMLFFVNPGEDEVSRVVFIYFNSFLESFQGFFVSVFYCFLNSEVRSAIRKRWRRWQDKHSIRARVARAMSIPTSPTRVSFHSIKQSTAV
Assay: Displacement of [125I]Tyr-ovine-CRF from CRF1 receptor in rat frontal cortex homogenate by gamma counting
Assay type: tissue-based
Procedure, shortened: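 Washed homogenates of frozen rat frontal cortex (CRF1, 25 μg/well) or porcine choroid plexus (CRF2, 10 μg/well) in 50 mM Hepes pH 7.0, 10 mM MgCl2, 2 mM EGTA, protease inhibitors, 0.005% Triton X-100. Ligand 150 pM 125I-ovine-CRF (CRF1) or 100 pM 125I-sauvagine (CRF2). Incubation 2 h at 21 °C, then filtration and gamma counting. Nonspecific binding: 1 μM CRF1 reference antagonist or 1 μM α-helical CRF(9-41). IC50 from 5- or 10-point curves by nonlinear regression.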

SMILES | IC50 [nM]
CCN(c1c(Cl)cc(OC)cc1Cl)c1nccn([C@H](C)C2CC2)c1=O | 34
COC[C@H](C)n1cc(Cl)nc(Nc2cc(C)c(OC)cc2C)c1=O | 5.8
CC[C@H](C1CC1)n1cc(Cl)nc(Nc2c(C)cccc2Cl)c1=O | 9.3
CC[C@H](C1CC1)n1cc(Cl)nc(Nc2cc(C)c(OC)cc2C)c1=O | 0.27
CC[C@H](C1CC1)n1cc(Cl)nc(Nc2c(C)cc(C)cc2C)c1=O | 0.63
CCCC(CCC)n1cc(Cl)nc(Nc2c(C)cc(C)cc2C)c1=O | 2.4

The next lines start with the values.

IC50 [nM] | SMILES
6.6 | CC[C@H](C1CC1)n1cc(Cl)nc(Nc2ccc(C)cc2C)c1=O
2.4 | C[C@H](C1CC1)n1cc(Cl)nc(Nc2c(Cl)cc(C#N)cc2Cl)c1=O
6.7 | COc1ccc(Nc2nc(C#N)cn([C@H](C)C3CC3)c2=O)c(C(F)(F)F)n1
1.2 | COc1ccc(Nc2nc(Br)cn([C@H](C)C3CC3)c2=O)c(C(F)(F)F)n1
1.1 | COc1cc(Cl)c(Nc2nc(Cl)cn([C@H](C)C3CC3)c2=O)c(Cl)c1
6.3 | C[C@@H](C1CC1)n1cc(Cl)nc(Nc2c(Cl)cc(C#N)cc2Cl)c1=O
0.42 | COc1cc(C)c(Nc2nc(Cl)cn([C@H](C)C3CC3)c2=O)cc1C
